The record followed here is ChEMBL document CHEMBL1765057, “Pyrazolo[4,3-d]pyrimidine bioisostere of roscovitine: evaluation of a novel selective inhibitor of cyclin-dependent kinases with antiproliferative activity” (J Med Chem, 2011).

For test [1], the system named is U-266. Nature of the test: Cytotoxicity against human U266 cells after 72 hrs by fluoroskan ascent microplate reader analysis. The class given is functional, cell-based. To be noted: U-266, 72 h. The method, boiled down:
(§1)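 Cells were grown in DMEM with 10% FCS and 4 mM glutamine at 37 °C under CO2, then plated at densities suited to each line. Compounds were added as 3-fold dilutions in triplicate for 72 h.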

In test [2] the test system is HBL-100. Nature of the test: Cytotoxicity against human HBL100 cells after 72 hrs by fluoroskan ascent microplate reader analysis. To be noted: HBL-100, 72 h. It is filed as functional, cell-based. In outline: as §1
The subject of test [3] is A549. The test is described as follows: Cytotoxicity against human A549 cells after 72 hrs by fluoroskan ascent microplate reader analysis. It is filed as functional, cell-based. Conditions: A549, 72 h. In outline: as §1
Test [4] deals with HL-60. The test is described as follows: Cytotoxicity against human HL60 cells after 72 hrs by fluoroskan ascent microplate reader analysis. It is filed as functional, cell-based. To be noted: HL-60, 72 h. In outline: as §1
Test [5] has as its target Cellular tumor antigen p53 (Homo sapiens) (UniProt P04637). Nature of the test: Induction of p53-dependent transcriptional activity in human MCF7 cells assessed as increase of p21 WAF1 level at 10 uM after 24 hrs by immunofluorescence assay. The class given is cell-based. To be noted: in the assay text read “by immunoblotting analysis” for “by immunofluorescence assay”. In outline: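 MCF-7 cells were exposed 24 h to 10 μM. Total lysates were made in Laemmli buffer, run on SDS-PAGE and blotted to nitrocellulose, then probed with antibodies to p53, p21WAF1 and Mdm-2, with peroxidase secondary and ECL detection.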

For test [6], the system named is RPMI-8226. The test is described as follows: Cytotoxicity against human RPMI8226 cells after 72 hrs by fluoroskan ascent microplate reader analysis. The class given is functional, cell-based. To be noted: RPMI-8226, 72 h. The method, boiled down: as §1
For test [7], the system named is G-361. The test is described as follows: Cytotoxicity against human G361 cells after 72 hrs by fluoroskan ascent microplate reader analysis. The class given is functional, cell-based. To be noted: G-361, 72 h. In outline: as §1
Test [8] relates to MCF7. The test is described as follows: Induction of apoptosis in human MCF7 cells at 10 uM after 24 hrs. It is filed as functional, cell-based.
In test [9] the test system is RPMI-8226. The test is described as follows: Induction of apoptosis in human RPMI8226 cells assessed as cleaved fragmentation of caspase3 after 24 hrs by immunoblot analysis. It is filed as functional, cell-based. The method, boiled down:
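RPMI-8226 cells were treated continuously for 24 h, and total lysates were made in Laemmli buffer, run on SDS-PAGE and blotted to nitrocellulose. Loading was checked with Ponceau-S. Membranes were blocked in milk or BSA, probed overnight at 4 °C with antibodies to PARP, caspase-3 and Mcl-1, then peroxidase secondary (1:2000), with ECL detection.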
Background: In western blotting, separated proteins are transferred to a membrane and probed.

The target of test [10] is Cyclin-dependent kinase 5/CDK5 activator 1 (Homo sapiens) (UniProt Q00535+Q15078). To be noted: at 10 µM.
Test [11] concerns HT-29. Nature of the test: Cytotoxicity against human HT-29 cells after 72 hrs by fluoroskan ascent microplate reader analysis. It is filed as functional, cell-based. Conditions: HT-29, 72 h. The method, boiled down:
as §1

Test [12] concerns the target T1, Retinoblastoma-associated protein (Homo sapiens) (UniProt P06400).
T1 sequence (whole entry): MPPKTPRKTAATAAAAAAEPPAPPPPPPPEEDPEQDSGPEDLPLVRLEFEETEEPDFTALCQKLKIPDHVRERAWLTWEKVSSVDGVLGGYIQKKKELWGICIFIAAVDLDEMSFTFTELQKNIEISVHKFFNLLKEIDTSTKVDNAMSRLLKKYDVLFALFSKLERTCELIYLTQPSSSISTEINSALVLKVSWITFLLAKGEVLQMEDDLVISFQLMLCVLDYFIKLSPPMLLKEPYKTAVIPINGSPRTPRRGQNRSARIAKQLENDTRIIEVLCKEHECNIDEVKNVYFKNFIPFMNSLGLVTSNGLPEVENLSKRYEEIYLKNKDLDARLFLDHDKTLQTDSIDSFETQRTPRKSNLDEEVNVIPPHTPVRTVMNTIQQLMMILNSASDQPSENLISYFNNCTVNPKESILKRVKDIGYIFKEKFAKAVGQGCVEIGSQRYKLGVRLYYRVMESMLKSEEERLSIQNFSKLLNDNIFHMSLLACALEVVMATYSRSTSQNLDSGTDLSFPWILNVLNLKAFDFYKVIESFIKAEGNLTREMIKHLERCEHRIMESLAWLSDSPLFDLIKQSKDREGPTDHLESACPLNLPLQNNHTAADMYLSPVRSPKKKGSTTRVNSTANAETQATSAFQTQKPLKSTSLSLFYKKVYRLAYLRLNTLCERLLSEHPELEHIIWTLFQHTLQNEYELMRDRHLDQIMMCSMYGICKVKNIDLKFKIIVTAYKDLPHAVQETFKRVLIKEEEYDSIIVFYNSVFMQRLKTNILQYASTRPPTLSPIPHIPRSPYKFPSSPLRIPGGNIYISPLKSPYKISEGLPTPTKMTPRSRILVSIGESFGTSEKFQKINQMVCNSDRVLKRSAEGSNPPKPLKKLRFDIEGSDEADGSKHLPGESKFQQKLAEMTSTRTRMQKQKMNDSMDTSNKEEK
The test is described as follows: Inhibition of retinoblastoma protein in human MCF7 cells assessed as reduction of CDK1 level at 2.5 to 40 uM after 24 hrs by immunoblotting. The class given is cell-based. The method, boiled down: (§2)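 Asynchronous, exponentially growing MCF-7 cells were exposed 24 h to a range of concentrations. Total lysates were made in Laemmli buffer, run on SDS-PAGE and blotted to nitrocellulose. Membranes were probed overnight at 4 °C with specific or phosphospecific antibodies (pRb S249/T252, S780, S795, S807/811), with tubulin as loading control and ECL detection.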

The target in test [13] is Dual specificity mitogen-activated protein kinase kinase 1 (Homo sapiens) (UniProt Q02750). The test is described as follows: Inhibition of human recombinant MEK1 at 10 uM.
The target in test [14] is T1, Retinoblastoma-associated protein (Homo sapiens). Nature of the test: Inhibition of retinoblastoma protein in human MCF7 cells assessed as reduction of cyclin D1 level at 2.5 to 40 uM after 24 hrs by immunoblotting. The class given is cell-based. The method, boiled down: as §2
For test [15] the target is unchanged. Nature of the test: Inhibition of retinoblastoma protein phosphorylation at Ser249/Thr252, Ser807/811, Ser780, and Ser795 in human MCF7 cells after 24 hrs by immunoblotting. It is filed as cell-based. In outline:
as §2

Test [16] deals with RPMI-8226. The test is described as follows: Cell cycle arrest in human RPMI8226 cells assessed as accumulation at G2/M phase after 24 hrs using propidium iodide and BrdU staining by flow cytometry. It is filed as functional, cell-based. In outline: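 Asynchronously growing RPMI-8226 multiple myeloma cells were exposed for 24 h. Cells were double-stained with propidium iodide and BrdU and analysed by flow cytometry for G1, S, G2/M and BrdU-positive fractions. The subG1 population was taken as indicative of apoptosis.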

For test [17], the system named is RPMI-8226. Nature of the test: Induction of apoptosis in human RPMI8226 cells assessed as induction of caspase3 activation at 20 uM after 24 hrs by immunoblot analysis. It is filed as functional, cell-based.
In test [18] the test system is MCF7. Nature of the test: Cell cycle arrest in human MCF7 cells assessed as accumulation at G2/M phase after 24 hrs using propidium iodide and BrdU staining by flow cytometry. The class given is functional, cell-based. In outline: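 Subconfluent MCF-7 cells were treated for 24 h at a range of concentrations. They were pulse-labelled with 10 μM BrdU for 30 min at 37 °C, then trypsinized and fixed in ice-cold 70% ethanol. DNA was denatured in 2 M HCl and neutralized with borate. Cells were stained with fluorescein anti-BrdU and with propidium iodide plus RNase A, then analysed by flow cytometry at 488 nm.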
A general note: Uptake of a labelled nucleoside into DNA is a usual measure of proliferation.

Test [19] relates to A-431. Nature of the test: Cytotoxicity against human A431 cells after 72 hrs by fluoroskan ascent microplate reader analysis. It is filed as functional, cell-based. To be noted: A-431, 72 h. The method, boiled down: as §1
Test [20] concerns the target Ribosomal protein S6 kinase alpha-5 (Homo sapiens) (UniProt O75582). Nature of the test: Inhibition of human recombinant MSK1 at 10 uM.

Active and inactive are the calls of the source. The calls are words filed in the database; no cut-off is given here.

Chain of Cyclin-dependent kinase 5/CDK5 activator 1 (Homo sapiens) (Q00535 whole entry): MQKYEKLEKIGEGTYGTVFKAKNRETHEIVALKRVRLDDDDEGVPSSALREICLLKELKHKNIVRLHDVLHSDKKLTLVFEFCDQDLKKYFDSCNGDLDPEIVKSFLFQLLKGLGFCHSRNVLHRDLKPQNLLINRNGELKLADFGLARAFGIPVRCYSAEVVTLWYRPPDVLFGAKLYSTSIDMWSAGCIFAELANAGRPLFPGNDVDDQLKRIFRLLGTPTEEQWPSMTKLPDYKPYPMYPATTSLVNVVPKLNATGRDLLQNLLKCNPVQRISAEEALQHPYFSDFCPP
Chain of Cyclin-dependent kinase 5/CDK5 activator 1 (Homo sapiens) (Q15078 99-307 partner limits assumed): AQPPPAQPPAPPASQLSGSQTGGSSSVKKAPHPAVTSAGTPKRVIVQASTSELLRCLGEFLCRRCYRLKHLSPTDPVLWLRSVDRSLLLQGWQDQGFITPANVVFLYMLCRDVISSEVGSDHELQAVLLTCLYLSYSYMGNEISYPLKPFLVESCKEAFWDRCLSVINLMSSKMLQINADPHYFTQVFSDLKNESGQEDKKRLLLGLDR
Chain of Cellular tumor antigen p53 (Homo sapiens) (P04637 whole entry, looked up): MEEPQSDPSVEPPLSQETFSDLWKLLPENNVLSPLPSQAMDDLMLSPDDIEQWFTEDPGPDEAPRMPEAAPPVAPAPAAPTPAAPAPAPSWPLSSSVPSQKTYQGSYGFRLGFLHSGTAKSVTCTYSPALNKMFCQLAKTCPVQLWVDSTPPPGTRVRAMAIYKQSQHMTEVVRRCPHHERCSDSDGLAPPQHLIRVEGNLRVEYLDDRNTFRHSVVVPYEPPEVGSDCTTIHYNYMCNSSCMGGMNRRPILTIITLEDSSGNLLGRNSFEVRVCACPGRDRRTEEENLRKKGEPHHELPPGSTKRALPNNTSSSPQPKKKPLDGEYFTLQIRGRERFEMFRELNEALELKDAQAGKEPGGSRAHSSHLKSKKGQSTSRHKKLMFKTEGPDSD
Chain of Ribosomal protein S6 kinase alpha-5 (Homo sapiens) (O75582 whole entry, looked up): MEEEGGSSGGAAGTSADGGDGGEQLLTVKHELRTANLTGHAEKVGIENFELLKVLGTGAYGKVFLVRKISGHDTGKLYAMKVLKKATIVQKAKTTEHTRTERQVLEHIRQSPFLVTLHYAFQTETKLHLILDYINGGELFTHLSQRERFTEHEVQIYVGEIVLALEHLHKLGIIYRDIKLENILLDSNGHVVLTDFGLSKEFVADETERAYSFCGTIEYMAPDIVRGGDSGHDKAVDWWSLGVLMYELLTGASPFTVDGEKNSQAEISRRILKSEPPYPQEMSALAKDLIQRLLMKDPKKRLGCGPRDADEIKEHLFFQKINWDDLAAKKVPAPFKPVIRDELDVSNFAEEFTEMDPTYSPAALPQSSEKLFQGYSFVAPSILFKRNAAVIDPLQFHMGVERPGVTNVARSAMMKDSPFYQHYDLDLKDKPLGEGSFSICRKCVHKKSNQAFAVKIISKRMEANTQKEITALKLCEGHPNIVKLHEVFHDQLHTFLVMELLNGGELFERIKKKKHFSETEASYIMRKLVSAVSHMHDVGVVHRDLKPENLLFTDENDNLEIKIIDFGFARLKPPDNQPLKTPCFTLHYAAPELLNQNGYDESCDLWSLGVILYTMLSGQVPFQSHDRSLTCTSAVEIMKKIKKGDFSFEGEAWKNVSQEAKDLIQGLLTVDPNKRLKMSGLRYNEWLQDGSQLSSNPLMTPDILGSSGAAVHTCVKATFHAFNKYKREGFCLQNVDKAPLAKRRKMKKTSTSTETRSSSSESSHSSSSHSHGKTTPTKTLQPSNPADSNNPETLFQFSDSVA
Chain of Dual specificity mitogen-activated protein kinase kinase 1 (Homo sapiens) (Q02750 whole entry): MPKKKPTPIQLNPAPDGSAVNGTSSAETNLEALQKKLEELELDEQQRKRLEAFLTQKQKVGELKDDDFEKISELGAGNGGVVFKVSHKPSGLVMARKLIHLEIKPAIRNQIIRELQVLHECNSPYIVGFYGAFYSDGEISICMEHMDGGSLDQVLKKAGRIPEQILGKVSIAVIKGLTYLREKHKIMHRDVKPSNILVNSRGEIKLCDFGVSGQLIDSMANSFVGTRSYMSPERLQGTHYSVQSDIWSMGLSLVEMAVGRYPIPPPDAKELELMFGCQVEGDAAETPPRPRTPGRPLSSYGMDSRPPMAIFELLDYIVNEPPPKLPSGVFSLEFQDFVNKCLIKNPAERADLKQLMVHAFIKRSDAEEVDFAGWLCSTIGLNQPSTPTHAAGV

By IC50 is commonly meant the concentration that inhibits the measured activity by half. Read a high IC50 as a need for much substance. One may read the inhibition as the relative decrease from the control value, in per cent. For `CC[C@H](CO)Nc1nc(NCc2ccccc2)c2[nH]nc(C(C)C)c2n1`, the 50% inhibitory concentration (IC50) in [1] turned out to be 4.9 µM; in test [2], 11.3 µM; in [3] it was 7.1 µM; in test [4], 7.1 µM; in test [6], 3.6 µM; in test [7] it was 4.8 µM. The IC50 was 6.6 µM in test [11] and 7.7 µM in [19]. The outcome in test [5], in [8], in test [9], in test [16], in [17] and in test [18] was Active. The inhibition in test [10] was 95%; in test [13], 58%; in [15], “Dose-dependent effect”; in [20] it was 39%. Moreover, in [12], the inhibition result was “inactive”. In addition, the inhibition entry in test [14] was “Active”.
